Assay results taken from ChEMBL document CHEMBL3297648, “Diterpenoids from the Chinese liverwort Heteroscyphus tener and their antiproliferative effects” (J Nat Prod, 2014).
The source made the active and inactive calls. No cut-off for these calls is given here.

What was measured:
[1] = Cell cycle arrest at G0/G1 phase in human PC3 cells after 24 hrs by propidium iodide staining based flow cytometry; assay type: functional; conditions: PC-3
[2] = Decrease in cyclin D1 protein expression in human PC3 cells by western blot analysis; assay type: functional, cell-based; conditions: PC-3, TDE = time-dependent effect
Summary of the method: (§1)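 Western blot of cyclin D1, cyclin E, Cdk4 and p21 in PC3 and DU145 lysates. Lysis in RIPA buffer plus protease inhibitors, BCA quantification, 12% SDS-PAGE, nitrocellulose transfer, milk block, primaries overnight at 4 °C, secondary 1:2000 for 45 min, ECL read-out. GAPDH served as loading control.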

[3] = test system: PC-3; experiment: Induction of apoptosis in human PC3 cells assessed as cleaved caspase-3 level at 20 uM after 12 hrs by western blot analysis; assay type: functional, cell-based
Summary of the method: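 Cells exposed to 20 μM for the stated times. Lysis in RIPA plus protease inhibitors, BCA protein assay, equal protein on 12% SDS-PAGE, transfer to nitrocellulose. Blocking in 5% milk/TBST 1 h; primary antibodies overnight at 4 °C; secondary 1:2000 for 45 min; ECL detection. GAPDH served as loading control.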

[4] = test system: DU-145; experiment: Cell cycle arrest in human DU145 cells assessed as accumulation at S phase at 10 uM after 24 hrs by propidium iodide staining based flow cytometry (reference value: 25.94%); assay type: functional
[5] = test system: DU-145; experiment: Cell cycle arrest at G0/G1 phase in human DU145 cells after 24 hrs by propidium iodide staining based flow cytometry; assay type: functional
[6] = test system: PC-3; experiment: Antiproliferative activity against human PC3 cells assessed as inhibition of cell viability at 20 uM pretreated for 1 hr with 5 mM antioxidant NAC measured after 24 hrs by MTT assay; assay type: functional, cell-based
[7] = test system: PC-3; experiment: Induction of apoptosis in human PC3 cells assessed as late apoptotic cells at 20 uM after 8 hrs by Annexin V-FITC/propidium iodide staining based flow cytometry (reference value: 7.92%); assay type: functional
Summary of the method: (§2)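 Cells seeded in 6-well plates for 24 h, then given 20 μM for the stated times. Cells were trypsinized, PBS-washed, stained with annexin V-FITC/PI, and analysed immediately by flow cytometry. Means ± SD of three independent experiments; Student's t test against untreated control.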

[8] = Decrease in cyclin E protein expression in human DU145 cells by western blot analysis; assay type: functional, cell-based; conditions: DU-145, TDE = time-dependent effect; summary of the method: as §1
[9] = Cell cycle arrest in human PC3 cells assessed as accumulation at S phase at 10 uM after 24 hrs by propidium iodide staining based flow cytometry (reference value: 22.07%); assay type: functional; conditions: PC-3
[10] = Cell cycle arrest in human PC3 cells assessed as accumulation at S phase at 20 uM after 24 hrs by propidium iodide staining based flow cytometry (reference value: 22.07%); assay type: functional; conditions: PC-3
[11] = test system: DU-145; experiment: Cell cycle arrest in human DU145 cells assessed as accumulation at S phase at 20 uM after 24 hrs by propidium iodide staining based flow cytometry (reference value: 25.94%); assay type: functional
[12] = Decrease in BRCA1 protein expression in human PC3 cells at 20 uM after 2 to 48 hrs by western blot analysis; assay type: functional, cell-based; conditions: PC-3
Summary of the method: (§3)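 Cells treated at 20 μM for various times, lysed in RIPA buffer with protease/phosphatase inhibitors, protein quantified by BCA. Equal protein run on 12% SDS-PAGE, transferred to nitrocellulose, blocked 1 h in 5% milk/TBST, primary antibodies overnight at 4 °C, secondary 1:2000 for 45 min, ECL detection on film. GAPDH used as loading control.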

[13] = test system: DU-145; experiment: Cell cycle arrest in human DU145 cells assessed as accumulation at G0/G1 phase at 20 uM after 24 hrs by propidium iodide staining based flow cytometry (reference value: 63.34%); assay type: functional
[14] = test system: PC-3; experiment: Induction of apoptosis in human PC3 cells assessed as necrotic cells at 20 uM after 12 hrs by Annexin V-FITC/propidium iodide staining based flow cytometry (reference value: 0.98%); assay type: functional; summary of the method: as §2
[15] = Cell cycle arrest in human PC3 cells assessed as accumulation at G0/G1 phase at 20 uM after 24 hrs by propidium iodide staining based flow cytometry (reference value: 66.57%); assay type: functional; conditions: PC-3
[16] = test system: PC-3; experiment: Increase in p21CIP1 protein expression in human PC3 cells after 2 to 48 hrs by western blot analysis; assay type: functional, cell-based; summary of the method: as §1
[17] = test system: DU-145; experiment: Cell cycle arrest in human DU145 cells assessed as accumulation at G2/M phase at 10 uM after 24 hrs by propidium iodide staining based flow cytometry (reference value: 10.44%); assay type: functional
[18] = Cell cycle arrest in human PC3 cells assessed as accumulation at G0/G1 phase at 10 uM after 24 hrs by propidium iodide staining based flow cytometry (reference value: 66.57%); assay type: functional; conditions: PC-3
[19] = test system: PC-3; experiment: Induction of apoptosis in human PC3 cells assessed as early apoptotic cells at 20 uM after 4 hrs by Annexin V-FITC/propidium iodide staining based flow cytometry (reference value: 0.79%); assay type: functional; summary of the method: as §2
[20] = test system: DU-145; experiment: Cell cycle arrest in human DU145 cells assessed as accumulation at G0/G1 phase at 10 uM after 24 hrs by propidium iodide staining based flow cytometry (reference value: 63.34%); assay type: functional
[21] = test system: PC-3; experiment: Induction of apoptosis in human PC3 cells assessed as early apoptotic cells at 20 uM after 8 hrs by Annexin V-FITC/propidium iodide staining based flow cytometry (reference value: 0.79%); assay type: functional; summary of the method: as §2
[22] = Decrease in cyclin D1 protein expression in human DU145 cells by western blot analysis; assay type: functional, cell-based; conditions: DU-145, TDE = time-dependent effect; summary of the method: as §1
[23] = Decrease in Cdk4 protein expression in human PC3 cells after 2 to 48 hrs by western blot analysis; assay type: functional, cell-based; conditions: PC-3; summary of the method: as §1
[24] = test system: DU-145; experiment: Induction of apoptosis in human DU145 cells assessed as early apoptotic cells at 20 uM after 8 hrs by Annexin V-FITC/propidium iodide staining based flow cytometry (reference value: 1.60%); assay type: functional; summary of the method: as §2
[25] = test system: DU-145; experiment: Induction of apoptosis in human DU145 cells assessed as necrotic cells at 20 uM after 24 hrs by Annexin V-FITC/propidium iodide staining based flow cytometry (reference value: 0.21%); assay type: functional; summary of the method: as §2
[26] = Antiproliferative activity against human PC3 cells assessed as inhibition of cell viability after 24 hrs by MTT assay; assay type: functional, cell-based; conditions: PC-3, 24 h
Summary of the method: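 Cells grown to 50–70% confluence (RWPE1 in K-SFM with pituitary extract and EGF; the other lines in RPMI 1640 with 10% FBS), 5% CO2, 37 °C. Treated for 24 h with DMSO vehicle, compounds, or cisplatin as positive control. MTT (5 mg/mL) added for 4 h, formazan dissolved in DMSO, absorbance read at 570 nm. Viability taken relative to untreated cells after blank subtraction, IC50 fitted from % viability, at least three experiments.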

[27] = test system: DU-145; experiment: Antiproliferative activity against human DU145 cells assessed as inhibition of cell viability at 20 uM pretreated for 1 hr with 5 mM antioxidant NAC measured after 24 hrs by MTT assay; assay type: functional, cell-based
[28] = test system: DU-145; experiment: Induction of DNA damage in human DU145 cells assessed as gamma-H2AX phosphorylation at ser139 at 20 uM by western blot analysis; assay type: functional, cell-based; conditions: TDE = time-dependent effect; summary of the method: as §3
[29] = test system: PC-3; experiment: Induction of apoptosis in human PC3 cells assessed as late apoptotic cells at 20 uM after 12 hrs by Annexin V-FITC/propidium iodide staining based flow cytometry (reference value: 7.92%); assay type: functional; summary of the method: as §2
[30] = test system: PC-3; experiment: Induction of apoptosis in human PC3 cells assessed as early apoptotic cells at 20 uM after 12 hrs by Annexin V-FITC/propidium iodide staining based flow cytometry (reference value: 0.79%); assay type: functional; summary of the method: as §2

## C=C[C@@](C)(O)CC[C@@H]1C(C)=CC[C@@H]2C(C)(C)CCC[C@@]12C
[1]
  Activity: Dose-dependent effect
[2]
  inhibition: tde
[3]
  Activity: Active
[4]
  Activity: 21.68%
[5]
  Activity: Dose-dependent effect
[6]
  inhibition: inactive
[7]
  Activity: 15.29%
[8]
  inhibition: tde
[9]
  Activity: 13.9%
[10]
  Activity: 4.24%
[11]
  Activity: 8.73%
[12]
  inhibition: inactive
[13]
  Activity: 75.55%
[14]
  Activity: 4.68%
[15]
  Activity: 82.5%
[16]
  Activity: Active
[17]
  Activity: 8.38%
[18]
  Activity: 73%
[19]
  Activity: 2.48%
[20]
  Activity: 67.97%
[21]
  Activity: 2.27%
[22]
  inhibition: tde
[23]
  inhibition: Active
[24]
  Activity: 4.56%
[25]
  Activity: 4.55%
[26]
  IC50: 26.6 µM
[27]
  inhibition: inactive
[28]
  Activity: tde
[29]
  Activity: 12.66%
[30]
  Activity: 3.51%
